Test system: Fibroblast
Assay: Multiplex assay against human fibroblast
Type: toxicity, cell-based
Summary of the method: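 At seeding, live cells were stained with Hoechst33342, BioTracker Green Microtubule Cytoskeleton Dye, MitoTracker Red and Annexin V Alexa Fluor 680. After compound addition they were imaged on a CQ1 microscope at 37°C and 5% CO2, and CellPathfinder machine-learning gating sorted them into Hoechst high-intensity objects or normal cells, with normal cells further split into healthy, pyknosed or fragmented nuclei and pyknosed cells into mitotic or apoptotic. Tubulin, mitochondrial-mass and membrane-permeability phenotypes are given as per cents of cells with healthy nuclei.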

[1] = 12 h, 1 µM, compound concentration 1 uM, replicate 1
[2] = 12 h, 1 µM, compound concentration 1 uM, replicate 2
[3] = 12 h, 10 µM, compound concentration 10 uM, replicate 1
[4] = 12 h, 10 µM, compound concentration 10 uM, replicate 2
[5] = 24 h, 1 µM, compound concentration 1 uM, replicate 1
[6] = 24 h, 1 µM, compound concentration 1 uM, replicate 2
[7] = 24 h, 10 µM, compound concentration 10 uM, replicate 1
[8] = 24 h, 10 µM, compound concentration 10 uM, replicate 2
[9] = 48 h, 1 µM, compound concentration 1 uM, replicate 1
[10] = 48 h, 1 µM, compound concentration 1 uM, replicate 2
[11] = 48 h, 10 µM, compound concentration 10 uM, replicate 1
[12] = 48 h, 10 µM, compound concentration 10 uM, replicate 2

For `OCCCNc1cc(-c2ccnc(Nc3cccc(Cl)c3)n2)ccn1`, the “Population Apoptotic (%)” value [1] was 58%, the “Population Fragmented Nuclei (%)” value [1] was 15% and the “Population Healthy Nuclei (%)” value [1] was 66%. For the same molecule, the “Population Hoechst High Intensity Objects (%)” value [1] was 4%, the “Population Membrane Permeable-Phenotype (%)” value [1] was 0% and the “Population Mitochondria Different-Phenotype (%)” value [1] was 9%. For the same molecule, the “Population Mitotic Cells (%)” value [1] was 41%, the “Population Normal (%)” value [1] was 95% and the “Population Pyknosed Nuclei (%)” value [1] was 18%. The “Population Tubulin-Different-Phenotype (%)” value [1] was 52%, the “Total Cell Count” value [1] was 139 and the “Population Apoptotic (%)” value [2] was 50%. The “Population Fragmented Nuclei (%)” value [2] was 21%, the “Population Healthy Nuclei (%)” value [2] was 53% and the “Population Hoechst High Intensity Objects (%)” value [2] was 6%. The “Population Membrane Permeable-Phenotype (%)” value [2] was 5%, the “Population Mitochondria Different-Phenotype (%)” value [2] was 13% and the “Population Mitotic Cells (%)” value [2] was 50%. The “Population Normal (%)” value [2] was 93%, the “Population Pyknosed Nuclei (%)” value [2] was 24% and the “Population Tubulin-Different-Phenotype (%)” value [2] was 47%. For the same molecule, the “Total Cell Count” value [2] was 138, the “Population Apoptotic (%)” value [3] was 61% and the “Population Fragmented Nuclei (%)” value [3] was 38%. For the same molecule, the “Population Healthy Nuclei (%)” value [3] was 44%, the “Population Hoechst High Intensity Objects (%)” value [3] was 10% and the “Population Membrane Permeable-Phenotype (%)” value [3] was 9%. The “Population Mitochondria Different-Phenotype (%)” value [3] was 25%, the “Population Mitotic Cells (%)” value [3] was 38% and the “Population Normal (%)” value [3] was 89%. The “Population Pyknosed Nuclei (%)” value [3] was 17%, the “Population Tubulin-Different-Phenotype (%)” value [3] was 88% and the “Total Cell Count” value [3] was 136. For the same molecule, the “Population Apoptotic (%)” value [4] was 52%, the “Population Fragmented Nuclei (%)” value [4] was 65% and the “Population Healthy Nuclei (%)” value [4] was 24%. The “Population Hoechst High Intensity Objects (%)” value [4] was 6%, the “Population Membrane Permeable-Phenotype (%)” value [4] was 20% and the “Population Mitochondria Different-Phenotype (%)” value [4] was 11%. For the same molecule, the “Population Mitotic Cells (%)” value [4] was 47%, the “Population Normal (%)” value [4] was 93% and the “Population Pyknosed Nuclei (%)” value [4] was 9%. The “Population Tubulin-Different-Phenotype (%)” value [4] was 84%, the “Total Cell Count” value [4] was 227 and the “Population Apoptotic (%)” value [5] was 56%. The “Population Fragmented Nuclei (%)” value [5] was 16%, the “Population Healthy Nuclei (%)” value [5] was 65% and the “Population Hoechst High Intensity Objects (%)” value [5] was 2%. The “Population Membrane Permeable-Phenotype (%)” value [5] was 1%, the “Population Mitochondria Different-Phenotype (%)” value [5] was 20% and the “Population Mitotic Cells (%)” value [5] was 43%. The “Population Normal (%)” value [5] was 97%, the “Population Pyknosed Nuclei (%)” value [5] was 17% and the “Population Tubulin-Different-Phenotype (%)” value [5] was 60%. For the same molecule, the “Total Cell Count” value [5] was 136, the “Population Apoptotic (%)” value [6] was 46% and the “Population Fragmented Nuclei (%)” value [6] was 29%. The “Population Healthy Nuclei (%)” value [6] was 48%, the “Population Hoechst High Intensity Objects (%)” value [6] was 3% and the “Population Membrane Permeable-Phenotype (%)” value [6] was 6%. The “Population Mitochondria Different-Phenotype (%)” value [6] was 10%, the “Population Mitotic Cells (%)” value [6] was 53% and the “Population Normal (%)” value [6] was 96%. The “Population Pyknosed Nuclei (%)” value [6] was 22%, the “Population Tubulin-Different-Phenotype (%)” value [6] was 55% and the “Total Cell Count” value [6] was 139. For the same molecule, the “Population Apoptotic (%)” value [7] was 80%, the “Population Fragmented Nuclei (%)” value [7] was 36% and the “Population Healthy Nuclei (%)” value [7] was 42%. The “Population Hoechst High Intensity Objects (%)” value [7] was 11%, the “Population Membrane Permeable-Phenotype (%)” value [7] was 7% and the “Population Mitochondria Different-Phenotype (%)” value [7] was 46%. The “Population Mitotic Cells (%)” value [7] was 20%, the “Population Normal (%)” value [7] was 88% and the “Population Pyknosed Nuclei (%)” value [7] was 20%. The “Population Tubulin-Different-Phenotype (%)” value [7] was 86%, the “Total Cell Count” value [7] was 138 and the “Population Fragmented Nuclei (%)” value [8] was 63%. For the same molecule, the “Population Healthy Nuclei (%)” value [8] was 27%, the “Population Hoechst High Intensity Objects (%)” value [8] was 6% and the “Population Membrane Permeable-Phenotype (%)” value [8] was 12%. For the same molecule, the “Population Mitochondria Different-Phenotype (%)” value [8] was 9%, the “Population Normal (%)” value [8] was 93% and the “Population Pyknosed Nuclei (%)” value [8] was 9%. The “Population Tubulin-Different-Phenotype (%)” value [8] was 80%, the “Total Cell Count” value [8] was 218 and the “Population Apoptotic (%)” value [9] was 46%. For the same molecule, the “Population Fragmented Nuclei (%)” value [9] was 27%, the “Population Healthy Nuclei (%)” value [9] was 47% and the “Population Hoechst High Intensity Objects (%)” value [9] was 8%. For the same molecule, the “Population Membrane Permeable-Phenotype (%)” value [9] was 1%, the “Population Mitochondria Different-Phenotype (%)” value [9] was 20% and the “Population Mitotic Cells (%)” value [9] was 53%. For the same molecule, the “Population Normal (%)” value [9] was 91%, the “Population Pyknosed Nuclei (%)” value [9] was 25% and the “Population Tubulin-Different-Phenotype (%)” value [9] was 66%. The “Total Cell Count” value [9] was 136, the “Population Apoptotic (%)” value [10] was 37% and the “Population Fragmented Nuclei (%)” value [10] was 36%. For the same molecule, the “Population Healthy Nuclei (%)” value [10] was 30%, the “Population Hoechst High Intensity Objects (%)” value [10] was 7% and the “Population Membrane Permeable-Phenotype (%)” value [10] was 5%. The “Population Mitochondria Different-Phenotype (%)” value [10] was 24%, the “Population Mitotic Cells (%)” value [10] was 62% and the “Population Normal (%)” value [10] was 92%. For the same molecule, the “Population Pyknosed Nuclei (%)” value [10] was 32%, the “Population Tubulin-Different-Phenotype (%)” value [10] was 45% and the “Total Cell Count” value [10] was 132. For the same molecule, the “Population Apoptotic (%)” value [11] was 91%, the “Population Fragmented Nuclei (%)” value [11] was 39% and the “Population Healthy Nuclei (%)” value [11] was 39%. For the same molecule, the “Population Hoechst High Intensity Objects (%)” value [11] was 14%, the “Population Membrane Permeable-Phenotype (%)” value [11] was 15% and the “Population Mitochondria Different-Phenotype (%)” value [11] was 42%. The “Population Mitotic Cells (%)” value [11] was 8%, the “Population Normal (%)” value [11] was 85% and the “Population Pyknosed Nuclei (%)” value [11] was 21%. The “Population Tubulin-Different-Phenotype (%)” value [11] was 77%, the “Total Cell Count” value [11] was 134 and the “Population Apoptotic (%)” value [12] was 85%. The “Population Fragmented Nuclei (%)” value [12] was 58%, the “Population Healthy Nuclei (%)” value [12] was 30% and the “Population Hoechst High Intensity Objects (%)” value [12] was 6%. For the same molecule, the “Population Membrane Permeable-Phenotype (%)” value [12] was 20%, the “Population Mitochondria Different-Phenotype (%)” value [12] was 20% and the “Population Mitotic Cells (%)” value [12] was 14%. The “Population Normal (%)” value [12] was 93%, the “Population Pyknosed Nuclei (%)” value [12] was 11% and the “Population Tubulin-Different-Phenotype (%)” value [12] was 64%. For the same molecule, the “Total Cell Count” value [12] was 192.

Source: ChEMBL document CHEMBL5058577, “EUbOPEN Chemogenomics Library 2 (Multiplex)” (2022)
